Assay results reported in ChEMBL document CHEMBL3112482, “Nonclassical antifolates, part 5. Benzodiazepine analogs as a new class of DHFR inhibitors: synthesis, antitumor testing and molecular modeling study” (Eur J Med Chem, 2014).

Columns and labels:
[1] = tested on: LOX IMVI; assay: Growth inhibition of human LOXIMVI cells at 10 uM after 48 hrs; assay type: functional; conditions: read-out: GI
In short: (§1)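 Single-dose primary screen in the NCI 60 human tumour cell line panel, run at the NCI facility. The panel covers nine subpanels: leukaemia, non-small cell lung, colon, CNS, melanoma, ovarian, renal, prostate and breast. Read-out was percent growth of treated cells, shown as a mean graph and reported as percent growth inhibition.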

[2] = tested on: U-251; assay: Growth inhibition of human U251 cells at 10 uM after 48 hrs; assay type: functional; conditions: U-251, 48 h, read-out: GI
In short: (§2)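 NCI 60-cell-line disease-oriented human tumor panel, single-dose primary screen at 10 µM. Data given as mean-graph percent growth of treated cells, reported as percent growth inhibition (GI %).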

[3] = tested on: SNB-75; assay: Growth inhibition of human SNB75 cells at 10 uM after 48 hrs; assay type: functional; conditions: SNB-75, 48 h, read-out: GI; in short: as §2
[4] = tested on: SNB-19; assay: Growth inhibition of human SNB19 cells at 10 uM after 48 hrs; assay type: functional; conditions: SNB-19, 48 h, read-out: GI; in short: as §2
[5] = Growth inhibition of human SF539 cells at 10 uM after 48 hrs; assay type: functional; conditions: SF-539, 48 h, read-out: GI; in short: as §2
[6] = tested on: SF-268; assay: Growth inhibition of human SF268 cells at 10 uM after 48 hrs; assay type: functional; conditions: SF-268, 48 h, read-out: GI; in short: as §2
[7] = tested on: SF-295; assay: Growth inhibition of human SF295 cells at 10 uM after 48 hrs; assay type: functional; conditions: SF-295, 48 h, read-out: GI; in short: as §2
[8] = tested on: SW-620; assay: Growth inhibition of human SW620 cells at 10 uM after 48 hrs; assay type: functional; conditions: SW-620, 48 h, read-out: GI; in short: as §2
[9] = tested on: COLO 205; assay: Growth inhibition of human COLO205 cells at 10 uM after 48 hrs; assay type: functional; conditions: COLO 205, 48 h, read-out: GI; in short: as §1
[10] = tested on: NCI-H522; assay: Growth inhibition of human NCI-H522 cells at 10 uM after 48 hrs; assay type: functional; conditions: NCI-H522, 48 h, read-out: GI; in short: as §1
[11] = tested on: NCI-H322M; assay: Growth inhibition of human NCI-H322M cells at 10 uM after 48 hrs; assay type: functional; conditions: read-out: GI; in short: as §1
[12] = tested on: NCI-H23; assay: Growth inhibition of human NCI-H23 cells at 10 uM after 48 hrs; assay type: functional; conditions: NCI-H23, 48 h, read-out: GI; in short: as §1
[13] = tested on: NCI-H226; assay: Growth inhibition of human NCI-H226 cells at 10 uM after 48 hrs; assay type: functional; conditions: NCI-H226, 48 h, read-out: GI; in short: as §1
[14] = tested on: HOP-62; assay: Growth inhibition of human HOP62 cells at 10 uM after 48 hrs; assay type: functional; conditions: HOP-62, 48 h, read-out: GI; in short: as §1
[15] = Growth inhibition of human EKVX cells at 10 uM after 48 hrs; assay type: functional; conditions: read-out: GI; in short: as §1
[16] = tested on: A549; assay: Growth inhibition of human A549 cells at 10 uM after 48 hrs; assay type: functional; conditions: A549, 48 h, read-out: GI; in short: as §1
[17] = tested on: SR; assay: Growth inhibition of human SR cells at 10 uM after 48 hrs; assay type: functional; conditions: read-out: GI; in short: as §2
[18] = tested on: K562; assay: Growth inhibition of human K562 cells at 10 uM after 48 hrs; assay type: functional; conditions: K562, 48 h, read-out: GI; in short: as §1
[19] = tested on: MOLT-4; assay: Growth inhibition of human MOLT4 cells at 10 uM after 48 hrs; assay type: functional; conditions: MOLT-4, 48 h, read-out: GI; in short: as §1
[20] = tested on: CCRF-CEM; assay: Growth inhibition of human CCRF-CEM cells at 10 uM after 48 hrs; assay type: functional; conditions: read-out: GI; in short: as §1
[21] = tested on: T47D; assay: Growth inhibition of human T47D cells at 10 uM after 48 hrs; assay type: functional; conditions: read-out: GI; in short: as §2
[22] = Growth inhibition of human Hs 578T cells at 10 uM after 48 hrs; assay type: functional; conditions: read-out: GI; in short: as §1
[23] = tested on: MCF7; assay: Growth inhibition of human MCF7 cells at 10 uM after 48 hrs; assay type: functional; conditions: MCF7, 48 h, read-out: GI; in short: as §1
[24] = tested on: MDA-MB-231; assay: Growth inhibition of human MDA-MB-231 cells at 10 uM after 48 hrs; assay type: functional; conditions: MDA-MB-231, 48 h, read-out: GI; in short: as §1
[25] = tested on: PC-3; assay: Growth inhibition of human PC3 cells at 10 uM after 48 hrs; assay type: functional; conditions: PC-3, 48 h, read-out: GI; in short: as §1
[26] = tested on: TK-10; assay: Growth inhibition of human TK10 cells at 10 uM after 48 hrs; assay type: functional; conditions: TK-10, 48 h, read-out: GI; in short: as §2
[27] = Growth inhibition of human UO31 cells at 10 uM after 48 hrs; assay type: functional; conditions: UO-31, 48 h, read-out: GI; in short: as §2
[28] = tested on: CAKI-1; assay: Growth inhibition of human CAKI-1 cells at 10 uM after 48 hrs; assay type: functional; conditions: CAKI-1, 48 h, read-out: GI; in short: as §1
[29] = Growth inhibition of human RXF393 cells at 10 uM after 48 hrs; assay type: functional; conditions: RXF 393, 48 h, read-out: GI; in short: as §1
[30] = tested on: SK-OV-3; assay: Growth inhibition of human SKOV3 cells at 10 uM after 48 hrs; assay type: functional; conditions: SK-OV-3, 48 h, read-out: GI; in short: as §2
[31] = Growth inhibition of human NCI-ADR-RES cells at 10 uM after 48 hrs; assay type: functional; conditions: read-out: GI; in short: as §1
[32] = Growth inhibition of human OVCAR5 cells at 10 uM after 48 hrs; assay type: functional; conditions: OVCAR-5, 48 h, read-out: GI; in short: as §1
[33] = Growth inhibition of human OVCAR4 cells at 10 uM after 48 hrs; assay type: functional; conditions: OVCAR-4, 48 h, read-out: GI; in short: as §1
[34] = tested on: IGROV-1; assay: Growth inhibition of human IGROV1 cells at 10 uM after 48 hrs; assay type: functional; conditions: IGROV-1, 48 h, read-out: GI; in short: as §1
[35] = tested on: UACC-62; assay: Growth inhibition of human UACC62 cells at 10 uM after 48 hrs; assay type: functional; conditions: UACC-62, 48 h, read-out: GI; in short: as §2
[36] = tested on: SK-MEL-28; assay: Growth inhibition of human SK-MEL-28 cells at 10 uM after 48 hrs; assay type: functional; conditions: SK-MEL-28, 48 h, read-out: GI; in short: as §2
[37] = tested on: SK-MEL-2; assay: Growth inhibition of human SK-MEL-2 cells at 10 uM after 48 hrs; assay type: functional; conditions: SK-MEL-2, 48 h, read-out: GI; in short: as §2
[38] = target: T1, Dihydrofolate reductase (Bos taurus, UniProt P00376); assay: Inhibition of bovine liver DHFR measured for every 1 min of 10 mins
T1 sequence (P00376 whole entry): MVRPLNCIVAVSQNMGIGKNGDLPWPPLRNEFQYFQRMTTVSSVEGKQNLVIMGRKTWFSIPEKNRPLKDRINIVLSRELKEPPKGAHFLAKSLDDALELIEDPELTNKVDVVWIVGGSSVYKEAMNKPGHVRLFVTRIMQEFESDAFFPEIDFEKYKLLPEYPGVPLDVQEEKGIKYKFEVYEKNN

[39] = Cytotoxicity against human prostate cancer cells at 10 uM after 48 hrs; assay type: functional; conditions: Cancer cell lines
[40] = Cytotoxicity against human colon cancer cells at 10 uM after 48 hrs; assay type: functional; conditions: Cancer cell lines; in short: as §1
[41] = Cytotoxicity against human leukemia cells at 10 uM after 48 hrs; assay type: functional; conditions: Leukemia cell

Cc1nc2c(c(-c3ccc(Br)cc3)n1)CCC/C2=C\c1ccc(Br)cc1
inhibition of growth at 10 µM [1]: < 30%
inhibition of growth at 10 µM [2]: < 30%
inhibition of growth at 10 µM [3]: < 30%
inhibition of growth at 10 µM [4]: < 30%
inhibition of growth at 10 µM [5]: < 30%
inhibition of growth at 10 µM [6]: < 30%
inhibition of growth at 10 µM [7]: < 30%
inhibition of growth at 10 µM [8]: < 30%
inhibition of growth at 10 µM [9]: < 30%
inhibition of growth at 10 µM [10]: < 30%
inhibition of growth at 10 µM [11]: < 30%
inhibition of growth at 10 µM [12]: < 30%
inhibition of growth at 10 µM [13]: < 30%
inhibition of growth at 10 µM [14]: < 30%
inhibition of growth at 10 µM [15]: < 30%
inhibition of growth at 10 µM [16]: < 30%
inhibition of growth at 10 µM [17]: < 30%
inhibition of growth at 10 µM [18]: < 30%
inhibition of growth at 10 µM [19]: < 30%
inhibition of growth at 10 µM [20]: < 30%
inhibition of growth at 10 µM [21]: < 30%
inhibition of growth at 10 µM [22]: < 30%
inhibition of growth at 10 µM [23]: 56.7%
inhibition of growth at 10 µM [24]: < 30%
inhibition of growth at 10 µM [25]: < 30%
inhibition of growth at 10 µM [26]: < 30%
inhibition of growth at 10 µM [27]: < 30%
inhibition of growth at 10 µM [28]: < 30%
inhibition of growth at 10 µM [29]: < 30%
inhibition of growth at 10 µM [30]: < 30%
inhibition of growth at 10 µM [31]: < 30%
inhibition of growth at 10 µM [32]: < 30%
inhibition of growth at 10 µM [33]: < 30%
inhibition of growth at 10 µM [34]: < 30%
inhibition of growth at 10 µM [35]: < 30%
inhibition of growth at 10 µM [36]: < 30%
inhibition of growth at 10 µM [37]: < 30%

Nc1nc2c(c(-c3ccc(Cl)cc3)n1)CCC/C2=C\c1ccc(Cl)cc1
inhibition of growth at 10 µM [2]: 86.1%
inhibition of growth at 10 µM [3]: < 30%
inhibition of growth at 10 µM [4]: < 30%
inhibition of growth at 10 µM [5]: < 30%
inhibition of growth at 10 µM [6]: < 30%
inhibition of growth at 10 µM [7]: 32.5%
inhibition of growth at 10 µM [8]: 81.1%
inhibition of growth at 10 µM [9]: < 30%
inhibition of growth at 10 µM [10]: 81%
inhibition of growth at 10 µM [11]: < 30%
inhibition of growth at 10 µM [12]: 38.9%
inhibition of growth at 10 µM [13]: < 30%
inhibition of growth at 10 µM [14]: < 30%
inhibition of growth at 10 µM [15]: < 30%
inhibition of growth at 10 µM [16]: 33.3%
inhibition of growth at 10 µM [17]: 79.2%
inhibition of growth at 10 µM [18]: 56.5%
inhibition of growth at 10 µM [19]: 35.1%
inhibition of growth at 10 µM [20]: < 30%
IC50 [38]: 17 µM
GI50 [39]: 12.3 µM
LC50 [39]: 95 µM
TGI [39]: 51.2 µM
GI50 [40]: 4 µM
TGI [40]: 12.5 µM
CC50 ([40]; read-out: LC50 (the source's name)): 51.3 µM
GI50 [41]: 7.8 µM
LC50 [41]: > 100 µM
TGI [41]: 61.1 µM
inhibition of growth at 10 µM [21]: < 30%
inhibition of growth at 10 µM [22]: < 30%
inhibition of growth at 10 µM [23]: 66.9%
inhibition of growth at 10 µM [24]: < 30%
inhibition of growth at 10 µM [25]: < 30%
inhibition of growth at 10 µM [26]: < 30%
inhibition of growth at 10 µM [27]: 32.2%
inhibition of growth at 10 µM [28]: < 30%
inhibition of growth at 10 µM [29]: 65.5%
inhibition of growth at 10 µM [30]: < 30%
inhibition of growth at 10 µM [31]: < 30%
inhibition of growth at 10 µM [32]: < 30%
inhibition of growth at 10 µM [33]: < 30%
inhibition of growth at 10 µM [34]: < 30%
inhibition of growth at 10 µM [35]: < 30%
inhibition of growth at 10 µM [36]: < 30%
inhibition of growth at 10 µM [37]: < 30%
